According to ChEMBL document CHEMBL1123886 (J Med Chem, 1987):
Active and inactive are the calls of the source. The calls are words filed in the database; no cut-off is given here.

Legend:
[1] = system: Lewis lung carcinoma cell line; experiment: Percent increase in life span, of the drug-treated tumor-bearing animals vs nontreated tumor-bearing controls with LL (Lewis lung carcinoma model) cells.; format: functional, Mus musculus
Summary of the method: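 Groups of 6. Optimal dose is in mg/kg per day. ILSmax is the % lifespan increase over untreated tumor-bearing controls at the optimal dose; above 40% counted significant. Cures are 60-day survivors.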

Mus musculus = organism: Mus musculus; experiment: Percent increase in life span of the drug treated tumor bearing animals vs nontreated tumor bearing controls was determined against P388/ADR cells;NA= not active; format: functional, organism-based
Summary of the method: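 Mice were inoculated ip with 10^6 P388 or ADR/P388 cells. OD is the optimal dose in mg/kg per day. ILSmax is the % lifespan increase over untreated tumor-bearing controls at the OD; above 20% is significant. Long-term survival was scored at 50 days.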

P388 [2] = experiment: Optimal dose required to inhibit the P388 intraperitoneal administration.; format: functional, Mus musculus; parameters: unit: mg/kg/day
[3] = system: Lewis lung carcinoma cell line; experiment: Optimal dose to inhibit the LL (Lewis lung carcinoma model) cells in vivo after intraperitoneal administration.; format: functional, Mus musculus; parameters: unit: mg/kg/day
Summary of the method: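 Mice were inoculated iv with 10^6 Lewis lung carcinoma cells. OD is the optimal dose in mg/kg per day. Lifespan increase above 40% is significant, and long-term survival was scored at 60 days.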

P388/ADR [4] = experiment: Optimal dose required to inhibit the P388/ADR cells in vivo after intraperitoneal administration.; format: functional, Mus musculus; parameters: unit: mg/kg/day
poly[d(A-T)] = experiment: Binding constant for poly[d(A-T)] by ethidium bromide displacement
P388 [5] = experiment: Percent increase in life span of the drug-treated tumor-bearing animals vs nontreated tumor-bearing controls with P388 leukemia cells.; format: functional, Mus musculus
Summary of the method: (§1)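 Groups of 6. Optimal dose is in mg/kg per day. ILSmax is the % lifespan increase over untreated tumor-bearing controls at the optimal dose; above 20% counted significant. Cures are 50-day survivors.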

L1210 = experiment: Ability to inhibit the growth of leukemia L1210 cells in vitro.; format: functional, cell-based; settings: Mus musculus
Summary of the method: (§2)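 Cultured leukemia L1210 or human colon tumor HCT-8 cells were exposed to drug for 40 h.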

[6] = Lipophilicity (Rm).; format: physicochemical
HCT-8 = experiment: Ability to inhibit the growth of human colon tumor HCT-8 cells in vitro.; format: functional, cell-based; summary of the method: as §2
[7] = The compound was evaluated for its acid dissociation constant; format: ADME
P388/ADR [8] = experiment: Percent increase in life span, of the drug-treated tumor-bearing animals vs nontreated tumor-bearing controls with P388/ADR cells.; format: functional, Mus musculus; summary of the method: as §1

| SMILES | ILS max [1] | ILS max (Mus musculus) | OD (P388 [2]) | OD [3] | OD (P388/ADR [4]) | Log K (poly[d(A-T)]) | ILS max (P388 [5]) | IC50 (L1210) [nM] | Rm [6] | IC50 (HCT-8) [nM] | pKa [7] | ILS max (P388/ADR [8]) |
| --- | --- | --- | --- | --- | --- | --- | --- | --- | --- | --- | --- | --- |
| CNc1cc(NC(=O)OC)ccc1Nc1c2ccccc2nc2cc([N+](=O)[O-])ccc12 | 49 | inactive | 30 | 65 | 20 | 6.58 | 48 | 5060 | 0.4 | – | – | – |
| CNc1cc(NC(=O)OC)ccc1Nc1c2ccccc2nc2c(C(N)=O)cccc12 | – | – | 100 | 65 | 100 | 6 | 32 | 1600 | 0.06 | 3600 | – | – |
| COc1cc(NC(C)=O)ccc1Nc1c2ccccc2nc2ccccc12 | – | inactive | 13.3 | – | 8.9 | 6.1 | 50 | – | 0.3 | – | 7.79 | – |
| COC(=O)Nc1ccc(Nc2c3ccccc3nc3ccccc23)c(OC)c1 | – | – | 30 | – | 45 | 6.24 | 86 | – | 0.5 | – | 7.93 | 33 |
| CN(C)c1cc(NS(C)(=O)=O)ccc1Nc1c2ccccc2nc2ccccc12 | – | – | 166 | – | 100 | – | – | – | 0.41 | – | – | 41 |
| CNc1cc(NC(=O)OC)ccc1Nc1c2ccc(F)cc2nc2c(C)cccc12 | 126 | – | 65 | 45 | 65 | 7.37 | 43 | 520 | 0.52 | 610 | – | 47 |
| CNc1cc(NC(=O)OC)ccc1Nc1c2ccc(C)cc2nc2c(OC)cccc12 | 107 | – | 45 | 65 | 45 | 7.34 | 128 | 11 | 0.61 | – | – | 57 |
| CNc1cc(NC(=O)OC)ccc1Nc1c2ccc(F)cc2nc2c(OC)cccc12 | 52 | inactive | 100 | 45 | 45 | 6.27 | 125 | 940 | 0.45 | 1600 | – | – |
| CNc1cc(NC(=O)OC)ccc1Nc1c2ccc(C)cc2nc2c(C)cccc12 | 171 | – | 20 | 20 | 13.3 | 6.95 | 181 | 44 | 0.51 | 80 | – | 33 |
| CNC(=O)c1cccc2c(Nc3ccc(NC(=O)OC)cc3NC)c3cccc(OC)c3nc12 | 47 | – | 65 | 65 | 45 | 6.95 | 92 | 1750 | 0.45 | – | – | 31 |
| CNc1cc(NC(=O)OC)ccc1Nc1c2ccc(Br)cc2nc2c(C)cccc12 | 82 | – | 45 | 30 | 45 | 7.52 | 286 | 180 | 0.69 | 230 | – | 42 |
| CNC(=O)c1cccc2c(Nc3ccc(NC(=O)OC)cc3NC)c3ccccc3nc12 | 58 | – | 65 | 65 | 65 | 6.48 | 60 | 840 | 0.43 | 2750 | – | – |
| CNc1cc(NC(=O)OC)ccc1Nc1c2ccccc2nc2c(C)cccc12 | 122 | – | 13.3 | 20 | 20 | 6.74 | 114 | 101 | 0.56 | 190 | – | 43 |
| COc1cc(NS(C)(=O)=O)ccc1Nc1c2ccccc2nc2ccccc12 [AMSACRINE] | – | inactive | – | – | – | – | – | – | 0.18 | – | – | – |
| CNC(=O)c1cccc2c(Nc3ccc(NC(=O)OC)cc3NC)c3cccc(C)c3nc12 | 84 | – | 20 | 30 | 30 | 7.12 | 99 | 1200 | 0.5 | 1850 | – | 35 |
| CNc1cc(NC(=O)OC)ccc1Nc1c2ccccc2nc2cc(OC)ccc12 | 85 | – | 45 | 45 | 65 | 6.74 | 108 | 170 | 0.45 | 330 | – | 89 |
| CNc1cc(NC(C)=O)ccc1Nc1c2ccccc2nc2ccccc12 | – | inactive | 65 | – | 65 | 6.79 | 96 | – | 0.3 | – | 7.8 | – |
| CNc1cc(NC(=O)OC)ccc1Nc1c2ccccc2nc2cc(F)ccc12 | 83 | – | 65 | 100 | 100 | 5.77 | 110 | 200 | 0.63 | 420 | – | 21 |
| CNc1cc(NC(=O)OC)ccc1Nc1c2ccc(Cl)cc2nc2c(C)cccc12 | 143 | – | 45 | 45 | 45 | 7.52 | 173 | 185 | 0.67 | 330 | – | 79 |
| CNc1cc(NC(=O)OC)ccc1Nc1c2ccccc2nc2cc(Br)ccc12 | 86 | – | 45 | 45 | 45 | 6.87 | 101 | 341 | 0.7 | 800 | – | 29 |
| CNc1cc(NC(=O)OC)ccc1Nc1c2ccccc2nc2c(F)cccc12 | 77 | – | 65 | 65 | 100 | 5.82 | 103 | 1400 | 0.37 | 2800 | – | 43 |
| CNc1cc(NC(=O)OC)ccc1Nc1c2ccccc2nc2c(OC)cccc12 | 167 | – | 30 | 30 | 30 | 6.57 | 98 | 540 | 0.41 | 630 | – | 35 |
| CNc1cc(NC(=O)OC)ccc1Nc1c2ccc(Br)cc2nc2c(OC)cccc12 | 31 | – | 65 | 100 | 65 | 6.43 | 98 | 360 | 0.55 | – | – | 20 |
| COc1cc(NP(=O)(OC)OC)ccc1Nc1c2ccccc2nc2ccccc12 | – | inactive | 8.9 | – | 8.9 | 6.18 | 67 | – | 0.37 | – | 8.21 | – |
| CNc1cc(NC(=O)OC)ccc1Nc1c2ccccc2nc2cc(I)ccc12 | 68 | inactive | 45 | 65 | 100 | 6.12 | 92 | 110 | 0.65 | 350 | – | – |
| CNc1cc(NS(C)(=O)=O)ccc1Nc1c2ccccc2nc2ccccc12 | – | inactive | – | – | 13.3 | – | – | – | 0.17 | – | – | – |
| COC(=O)Nc1ccc(Nc2c3ccccc3nc3ccccc23)c(N(C)C)c1 | – | inactive | 45 | – | 30 | 5.88 | 20 | – | 0.56 | – | 7.85 | – |
| COP(=O)(Nc1ccc(Nc2c3ccccc3nc3ccccc23)c(N(C)C)c1)OC | – | inactive | 100 | – | 100 | 6.43 | 97 | – | 0.44 | – | 8.17 | – |
| CNc1cc(NC(=O)OC)ccc1Nc1c2ccc(Cl)cc2nc2c(OC)cccc12 | 133 | – | 100 | 65 | 100 | 6.93 | 177 | 660 | 0.54 | 1100 | – | 73 |
| CNc1cc(NC(=O)OC)ccc1Nc1c2ccccc2nc2cc(Cl)ccc12 | 92 | – | 65 | 45 | 65 | 6.13 | 104 | 174 | 0.73 | 550 | – | 35 |
